These results are taken from ChEMBL document CHEMBL1921795, “Discovery, synthesis, and structure-activity relationship development of a series of N-4-(2,5-dioxopyrrolidin-1-yl)phenylpicolinamides (VU0400195, ML182): characterization of a novel positive allosteric modulator of the metabotropic glutamate receptor 4 (mGlu(4)) with oral efficacy in an …” (J Med Chem, 2011).

For one data set, the target named is T1, Metabotropic glutamate receptor 4 (Homo sapiens, UniProt Q14833). Briefly: Positive allosteric modulation of human mGlu4 receptor expressed in CHO cells coexpressing Gqi5 assessed as potentiation of glutamate-induced calcium mobilization relative to (-)-PHCCC.
T1 sequence (Q14833 whole entry): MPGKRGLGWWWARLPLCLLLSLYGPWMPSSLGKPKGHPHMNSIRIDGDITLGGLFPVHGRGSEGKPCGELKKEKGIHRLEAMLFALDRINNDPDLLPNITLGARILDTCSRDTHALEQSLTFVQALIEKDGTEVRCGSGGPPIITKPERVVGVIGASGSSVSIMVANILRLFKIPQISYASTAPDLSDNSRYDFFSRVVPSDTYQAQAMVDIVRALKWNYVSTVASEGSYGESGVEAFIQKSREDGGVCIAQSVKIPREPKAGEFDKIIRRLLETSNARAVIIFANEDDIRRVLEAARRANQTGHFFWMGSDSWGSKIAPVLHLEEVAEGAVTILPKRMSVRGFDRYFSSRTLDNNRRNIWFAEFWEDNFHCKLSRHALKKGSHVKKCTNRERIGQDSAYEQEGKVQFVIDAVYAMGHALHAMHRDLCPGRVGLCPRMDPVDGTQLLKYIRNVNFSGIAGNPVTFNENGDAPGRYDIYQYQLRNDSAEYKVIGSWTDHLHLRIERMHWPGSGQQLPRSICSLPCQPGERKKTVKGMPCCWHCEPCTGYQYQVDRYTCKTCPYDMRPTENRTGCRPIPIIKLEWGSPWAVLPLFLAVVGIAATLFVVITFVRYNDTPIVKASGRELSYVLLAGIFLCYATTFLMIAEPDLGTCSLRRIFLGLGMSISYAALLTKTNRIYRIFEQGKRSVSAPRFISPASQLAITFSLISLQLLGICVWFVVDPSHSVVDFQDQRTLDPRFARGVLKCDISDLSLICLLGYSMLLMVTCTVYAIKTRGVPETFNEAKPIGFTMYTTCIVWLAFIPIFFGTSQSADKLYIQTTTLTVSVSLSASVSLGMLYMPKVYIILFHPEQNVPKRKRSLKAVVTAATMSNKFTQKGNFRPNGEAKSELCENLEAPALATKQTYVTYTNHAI
Details: not given; call rule not given here
The format is functional, cell-based. In short, it runs like this: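 CHO cells stably expressing human mGlu4 with chimeric Gqi5, plated overnight, loaded 45 min at 37 °C with 1 µM Fluo-4 AM. Compound (10-point, 1:3 dilutions) was added about 2.5 min before an EC20 glutamate, then EC80 glutamate 2 min later. Ca2+ fluorescence read at 470/540 nm. Four-parameter logistic fit.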
In general terms: Calcium assays in cells follow changes in intracellular calcium, usually with a dye or a luminescent sensor.
With `O=C(Nc1ccc(N2CCCS2(=O)=O)cc1)c1ccccn1`, the Activity is 25%.

In the case of `CC1(c2ccccc2)CC(=O)N(c2ccc(NC(=O)c3ccccn3)cc2Cl)C1=O` (racemic), the Activity amounted to 124%.

As to `O=C(Nc1ccc(N2S(=O)(=O)c3ccccc3S2(=O)=O)cc1)c1ccccc1`, the Activity worked out at 65%.

As for `O=C(Nc1ccc(N2C(=O)[C@@H]3[C@H](C2=O)[C@H]2C=C[C@@H]3CC2)c(Cl)c1)c1ccccn1`, the Activity came to 120%.

As to `O=C(Nc1ccc(N2S(=O)(=O)c3ccccc3S2(=O)=O)cc1)c1cccnc1`, the Activity was determined as 27.7%.

In the case of `CC1(C)[C@@H]2C(=O)N(c3ccc(NC(=O)c4ccccn4)cc3Cl)C(=O)[C@@H]21`, the Activity was 100%.

`O=C(Nc1ccc(N2S(=O)(=O)c3ccccc3S2(=O)=O)cc1)c1ccncc1`: the Activity came out at 22.3%.

`O=C(Nc1ccc(N2S(=O)(=O)c3ccccc3S2(=O)=O)cc1)c1cncs1`: the Activity is 39.7%.

Take `O=S1(=O)c2ccccc2S(=O)(=O)N1c1ccc(NCc2ccccn2)cc1`: the Activity came to 110%.

As to `CC1(C)CC(=O)N(c2ccc(NC(=O)c3ccccn3)cc2Cl)C1=O`, the Activity is 82%.

Turning to `O=C(Nc1ccc(N2C(=O)CCC2=O)c(Cl)c1)c1ccccn1`, the Activity stood at 74%.

`COc1cccc(C(=O)Nc2ccc(N3S(=O)(=O)c4ccccc4S3(=O)=O)cc2)n1`: the Activity amounted to 22%.

As for `O=C(Nc1ccccn1)c1ccc(N2S(=O)(=O)c3ccccc3S2(=O)=O)cc1`, the Activity was found to be 30.7%.

A further data set concerns Rattus norvegicus. The data set is described as follows: AUC (0 to 24 hrs) in Sprague-Dawley rat at 10 mg/kg, po by LC/MS analysis. Type of data set: ADME, organism-based, Plasma. Details: time < 24 hr, dose 10 mg/kg, route oral. Particulars: in vivo.
With `Cl.O=C(Nc1ccc(N2C(=O)CC3(CCCCC3)C2=O)c(Cl)c1)c1ccccn1`, the AUC (usually the area under the concentration-time curve, a measure of exposure) stood at 813 ng·h/mL.

The test system of another data set is Rattus norvegicus. Briefly: AUC (0 to 24 hrs) in Sprague-Dawley rat at 1 mg/kg, iv by LC/MS analysis. Particulars: in vivo. The format is ADME, organism-based, Plasma. Details: time < 24 hr, dose 1 mg/kg, route intravenous. Put shortly:
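Male Sprague-Dawley rats (n=2, 250-300 g) with carotid artery and jugular vein catheters, acclimated about one week, fed ad libitum. Dose given through the jugular catheter in 20% DMSO/80% saline at 1 mL/kg. Carotid blood drawn pre-dose and at 2, 7, 15, 30 min and 1, 2, 4, 7, 24 h into chilled EDTA tubes. Plasma measured by LC/MS/MS; parameters from noncompartmental analysis of individual profiles.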
Regarding `Cl.O=C(Nc1ccc(N2C(=O)CC3(CCCCC3)C2=O)c(Cl)c1)c1ccccn1`, the AUC is 346 ng·h/mL.

A further data set has as its target Metabotropic glutamate receptor 4 (Rattus norvegicus) (UniProt P31423). Briefly: Positive allosteric modulator activity at rat mGlu4 receptor by thallium flux assay at 30 uM relative to glutamate.
Details: not given
On to `CC1(c2ccccc2)CC(=O)N(c2ccc(NC(=O)c3ccccn3)cc2Cl)C1=O` (racemic), for which the fold change (FC) turned out to be 16.7.

In the case of `O=C(Nc1ccc(N2C(=O)[C@@H]3[C@H](C2=O)[C@H]2C=C[C@@H]3CC2)c(Cl)c1)c1ccccn1`, the fold change (FC) stood at 5.2.

As to `CC1(C)[C@@H]2C(=O)N(c3ccc(NC(=O)c4ccccn4)cc3Cl)C(=O)[C@@H]21`, the fold change (FC) turned out to be 5.5.

For another data set, the system named is Rattus norvegicus. The data set is described as follows: Volume of distribution at steady state in Sprague-Dawley rat at 1 mg/kg, iv by LC/MS analysis. Type of data set: ADME, organism-based. Details: dose 1 mg/kg, route intravenous. Particulars: in vivo. Put shortly:
(§1)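 Male Sprague-Dawley rats (n=2, 250-300 g), carotid and jugular cannulated; 1 mg/kg iv via jugular catheter in 20% DMSO/80% saline. Arterial blood from pre-dose to 24 h, EDTA plasma analysed by LC/MS/MS; noncompartmental analysis of individual profiles.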
With `Cl.O=C(Nc1ccc(N2C(=O)CC3(CCCCC3)C2=O)c(Cl)c1)c1ccccn1`, the Vdss – broadly, the apparent volume that relates the amount in the body to the concentration in plasma or blood – was found to be 5.5 L/kg.

A further data set deals with Metabotropic glutamate receptor 4 (Rattus norvegicus) (UniProt P31423). Briefly: Positive allosteric modulation of rat mGlu4 receptor assessed as potentiation of glutamate-induced thallium flux relative to (-)-PHCCC.
Metabotropic glutamate receptor 4 (Rattus norvegicus), sequence (P31423 whole entry): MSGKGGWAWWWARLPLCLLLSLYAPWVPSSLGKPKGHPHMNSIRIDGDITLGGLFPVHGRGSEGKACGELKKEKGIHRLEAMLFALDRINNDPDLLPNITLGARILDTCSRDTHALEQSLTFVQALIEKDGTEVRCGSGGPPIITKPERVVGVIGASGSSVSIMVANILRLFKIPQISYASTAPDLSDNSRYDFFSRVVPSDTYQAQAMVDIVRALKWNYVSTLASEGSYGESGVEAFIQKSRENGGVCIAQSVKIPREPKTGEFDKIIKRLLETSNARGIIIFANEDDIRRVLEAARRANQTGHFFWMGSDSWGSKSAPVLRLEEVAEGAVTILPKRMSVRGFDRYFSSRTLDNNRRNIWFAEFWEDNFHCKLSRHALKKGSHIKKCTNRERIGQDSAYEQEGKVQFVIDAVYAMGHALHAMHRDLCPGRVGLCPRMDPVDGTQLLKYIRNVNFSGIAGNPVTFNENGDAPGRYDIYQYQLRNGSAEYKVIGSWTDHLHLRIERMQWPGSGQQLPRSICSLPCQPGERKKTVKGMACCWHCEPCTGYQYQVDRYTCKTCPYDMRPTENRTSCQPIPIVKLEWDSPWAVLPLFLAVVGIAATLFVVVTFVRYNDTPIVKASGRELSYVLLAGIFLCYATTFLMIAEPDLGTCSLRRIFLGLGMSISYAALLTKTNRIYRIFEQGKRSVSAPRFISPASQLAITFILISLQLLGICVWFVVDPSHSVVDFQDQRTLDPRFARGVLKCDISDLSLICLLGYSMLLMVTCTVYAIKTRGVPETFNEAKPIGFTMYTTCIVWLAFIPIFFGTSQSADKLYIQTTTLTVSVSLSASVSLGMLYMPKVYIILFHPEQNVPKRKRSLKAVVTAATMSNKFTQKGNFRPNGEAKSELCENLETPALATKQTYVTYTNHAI
Details: not given
Details: concentration or dose not given beside the values.
Consider `CC1(c2ccccc2)CC(=O)N(c2ccc(NC(=O)c3ccccn3)cc2Cl)C1=O` (racemic), for which the Activity was found to be 131%.

For `O=C(Nc1ccc(N2C(=O)[C@@H]3[C@H](C2=O)[C@H]2C=C[C@@H]3CC2)c(Cl)c1)c1ccccn1`, the Activity was determined as 122%.

In the case of `CC1(C)[C@@H]2C(=O)N(c3ccc(NC(=O)c4ccccn4)cc3Cl)C(=O)[C@@H]21`, the Activity was 105%.

The test system of a further data set is Rattus norvegicus. Briefly: Oral bioavailability in Sprague-Dawley rat at 10 mg/kg by LC/MS analysis. The conditions noted are these: in vivo. Type of data set: ADME, organism-based.
In turn, `Cl.O=C(Nc1ccc(N2C(=O)CC3(CCCCC3)C2=O)c(Cl)c1)c1ccccn1` displayed an F of 24.6%.

The next data set relates to Rattus norvegicus. The data set is described as follows: Half life in Sprague-Dawley rat at 1 mg/kg, iv by LC/MS analysis. The format is ADME, organism-based. Further details: dose 1 mg/kg, route intravenous. The conditions noted are these: in vivo. In short, it runs like this: as §1
`Cl.O=C(Nc1ccc(N2C(=O)CC3(CCCCC3)C2=O)c(Cl)c1)c1ccccn1` had a t1/2 of 1.56 h.

The target in the next data set is T1, Metabotropic glutamate receptor 4. Briefly: Positive allosteric modulator activity at human mGlu4 receptor expressed in CHO cells expressing Gqi5 by calcium mobilization assay.
Details: not given
With `O=C(Nc1ccc(N2S(=O)(=O)c3ccccc3S2(=O)=O)cc1)c1ccccc1`, the EC50 (in general, the concentration needed to bring the measured effect to its halfway point) turned out to be 402 nM.

On to `O=S1(=O)c2ccccc2S(=O)(=O)N1c1ccc(NCc2ccccn2)cc1`, for which the EC50 was 1800 nM.

`CC1(C)CC(=O)N(c2ccc(NC(=O)c3ccccn3)cc2Cl)C1=O`: the EC50 was 1400 nM.

On to `O=C(Nc1ccc(N2C(=O)CCC2=O)c(Cl)c1)c1ccccn1`, for which the EC50 is 6200 nM.

The data set is the same for the next values; noted with them: cho.
In the case of `O=C(Nc1ccc(N2CCCS2(=O)=O)cc1)c1ccccn1`, the EC50 entry is listed as “Not Active”.

Consider `O=C(Nc1ccc(N2S(=O)(=O)c3ccccc3S2(=O)=O)cc1)c1cccnc1`, for which the EC50 result is “Not Active”.

For `O=C(Nc1ccc(N2S(=O)(=O)c3ccccc3S2(=O)=O)cc1)c1ccncc1`, the concentration for a half-maximal effect (EC50) result is “Not Active”.

In the case of `O=C(Nc1ccc(N2S(=O)(=O)c3ccccc3S2(=O)=O)cc1)c1cncs1`, the EC50 entry is “Not Active”.

Take `COc1cccc(C(=O)Nc2ccc(N3S(=O)(=O)c4ccccc4S3(=O)=O)cc2)n1`: the EC50 result is given as “Not Active”.

For `O=C(Nc1ccccn1)c1ccc(N2S(=O)(=O)c3ccccc3S2(=O)=O)cc1`, the EC50 entry is reported as “Not Active”.

In the next data set the test system is Rattus norvegicus. The data set is described as follows: Cmax in Sprague-Dawley rat at 10 mg/kg, po by LC/MS analysis. Further details: dose 10 mg/kg, route oral. The format is ADME, organism-based. Particulars: in vivo.
Regarding `Cl.O=C(Nc1ccc(N2C(=O)CC3(CCCCC3)C2=O)c(Cl)c1)c1ccccn1`, the Cmax (commonly the highest concentration seen after dosing) turned out to be 18.3 ng/mL.
